Results on 15 compounds are retold here after the M2OR odorant receptor database.

SMILES strings stand for the structures. Changes are numbered by the printed parent chain.

In one experiment the target is T1, OR2T5 (Homo sapiens) (UniProt Q6IEZ7).
T1 sequence (whole entry): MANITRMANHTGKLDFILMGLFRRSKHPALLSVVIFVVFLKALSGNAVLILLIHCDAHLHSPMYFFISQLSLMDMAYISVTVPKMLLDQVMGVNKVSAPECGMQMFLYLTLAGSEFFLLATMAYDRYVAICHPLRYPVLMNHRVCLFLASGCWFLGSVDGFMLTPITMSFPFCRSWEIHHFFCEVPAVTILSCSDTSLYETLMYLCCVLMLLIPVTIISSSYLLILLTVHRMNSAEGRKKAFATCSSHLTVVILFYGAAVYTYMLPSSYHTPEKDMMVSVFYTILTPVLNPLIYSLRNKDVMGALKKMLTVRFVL
To be noted: stereoisomer not certain. The method, boiled down: (§1)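 Each entry records the cell line, G-protein, co-transfected protein and tags used. Methods varied with the source, often transient luciferase assays in mammalian cell lines. A receptor–molecule pair is called responsive (active) if the original authors judged its signal statistically different from baseline and non-responsive (inactive) otherwise.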
For `CC(=O)c1c(C)c([N+](=O)[O-])c(C(C)(C)C)c([N+](=O)[O-])c1C`, the “odorant receptor agonist call” value was “inactive”.

With `CC1CCCCCCCCCCCCC(=O)C1` (stereo not given), the “odorant receptor agonist call” value is “inactive”.

In the case of `CCCC(S)CCOC(C)=O` (stereo not given), the “odorant receptor agonist call” value was “inactive”.

In the case of `CC(CO)CS` (stereo not given), the “odorant receptor agonist call” value is “inactive”.

On to `CCCCCC(S)C(C)CO` (stereo not given), for which the “odorant receptor agonist call” value was “inactive”.

Consider `CC1=C(O)C(=O)OC1C` (stereo not given), for which the “odorant receptor agonist call” value was “inactive”.

Take `CCCCCC(=O)C(C)C(C)=O` (stereo not given): the “odorant receptor agonist call” value was “inactive”.

As for `CCCCC(S)C(C)CO` (stereo not given), the “odorant receptor agonist call” value was “inactive”.

As for `CC1=NC(C)C(C)S1` (stereo not given), the “odorant receptor agonist call” value was “inactive”.

Take `CCC1OC(C)=C(O)C1=O` (stereo not given): the “odorant receptor agonist call” value was “inactive”.

On to `CCCCCCC=CCCC=O`, for which the “odorant receptor agonist call” value was “inactive”.

Take `CCC1OC(=O)C(O)=C1C` (stereo not given): the “odorant receptor agonist call” value is “inactive”.

On to `CC1=C(O)C(=O)C(C)O1` (stereo not given), for which the “odorant receptor agonist call” value was “inactive”.

Take `Cc1cnc(C)c(C)n1`: the “odorant receptor agonist call” value is “inactive”.

As to `CCC(S)C(C)CO` (stereo not given), the “odorant receptor agonist call” value was “inactive”.

The test system of the next experiment is T2, OR2T5 K13R K41M G45E.
T2 sequence (whole entry): T1 sequence (whole entry) with K13R, K41M, G45E
To be noted: stereoisomer not certain. In outline:
as §1
As for `CCCC(S)CCOC(C)=O` (stereo not given), the “odorant receptor agonist call” value is “inactive”.

Regarding `CC1=C(O)C(=O)OC1C` (stereo not given), the “odorant receptor agonist call” value is “inactive”.

For the compound `CC1=NC(C)C(C)S1` (stereo not given), the “odorant receptor agonist call” value is “inactive”.

For `CCC1OC(C)=C(O)C1=O` (stereo not given), the “odorant receptor agonist call” value is “inactive”.

With `CCCCCCC=CCCC=O`, the “odorant receptor agonist call” value was “inactive”.

As to `CCC1OC(=O)C(O)=C1C` (stereo not given), the “odorant receptor agonist call” value was “inactive”.

Take `CC1=C(O)C(=O)C(C)O1` (stereo not given): the “odorant receptor agonist call” value is “inactive”.

Turning to `Cc1cnc(C)c(C)n1`, the “odorant receptor agonist call” value was “inactive”.

For a further experiment, the system named is T3, OR2T5 K13R L134F.
T3 sequence (whole entry): T1 sequence (whole entry) with K13R, L134F
The settings on record: stereoisomer not certain. In outline:
as §1
With `CCCC(S)CCOC(C)=O` (stereo not given), the “odorant receptor agonist call” value is “inactive”.

Take `CC1=C(O)C(=O)OC1C` (stereo not given): the “odorant receptor agonist call” value is “inactive”.

`CC1=NC(C)C(C)S1` (stereo not given): the “odorant receptor agonist call” value was “inactive”.

For the compound `CCC1OC(C)=C(O)C1=O` (stereo not given), the “odorant receptor agonist call” value was “inactive”.

With `CCC1OC(=O)C(O)=C1C` (stereo not given), the “odorant receptor agonist call” value was “inactive”.

As for `CC1=C(O)C(=O)C(C)O1` (stereo not given), the “odorant receptor agonist call” value was “inactive”.

In the case of `Cc1cnc(C)c(C)n1`, the “odorant receptor agonist call” value is “inactive”.

In a further experiment the target is T4, OR2T6 (Homo sapiens) (UniProt Q8NHC8).
T4 sequence (whole entry): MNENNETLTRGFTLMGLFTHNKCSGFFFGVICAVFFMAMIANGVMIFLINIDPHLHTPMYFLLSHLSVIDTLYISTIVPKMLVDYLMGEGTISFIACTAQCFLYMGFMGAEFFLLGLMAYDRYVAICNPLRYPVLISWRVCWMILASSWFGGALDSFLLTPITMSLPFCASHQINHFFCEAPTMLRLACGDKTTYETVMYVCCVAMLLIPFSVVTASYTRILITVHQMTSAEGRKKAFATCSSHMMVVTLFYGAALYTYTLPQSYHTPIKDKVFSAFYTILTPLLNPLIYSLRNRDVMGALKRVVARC
The settings on record: stereoisomer not certain. In outline: as §1
As to `CC(=O)c1c(C)c([N+](=O)[O-])c(C(C)(C)C)c([N+](=O)[O-])c1C`, the “odorant receptor agonist call” value was “inactive”.

For `CC1CCCCCCCCCCCCC(=O)C1` (stereo not given), the “odorant receptor agonist call” value is “inactive”.

As for `CCCC(S)CCOC(C)=O` (stereo not given), the “odorant receptor agonist call” value was “inactive”.

On to `CC(CO)CS` (stereo not given), for which the “odorant receptor agonist call” value is “inactive”.

As for `CCCCCC(S)C(C)CO` (stereo not given), the “odorant receptor agonist call” value is “inactive”.

For `CC1=C(O)C(=O)OC1C` (stereo not given), the “odorant receptor agonist call” value is “inactive”.

`CCCCCC(=O)C(C)C(C)=O` (stereo not given): the “odorant receptor agonist call” value was “inactive”.

Regarding `CCCCC(S)C(C)CO` (stereo not given), the “odorant receptor agonist call” value is “inactive”.

Turning to `CC1=NC(C)C(C)S1` (stereo not given), the “odorant receptor agonist call” value is “inactive”.

As to `CCC1OC(C)=C(O)C1=O` (stereo not given), the “odorant receptor agonist call” value is “inactive”.

For `CCCCCCC=CCCC=O`, the “odorant receptor agonist call” value was “inactive”.

As to `CCC1OC(=O)C(O)=C1C` (stereo not given), the “odorant receptor agonist call” value was “inactive”.

As for `CC1=C(O)C(=O)C(C)O1` (stereo not given), the “odorant receptor agonist call” value is “inactive”.

Regarding `Cc1cnc(C)c(C)n1`, the “odorant receptor agonist call” value was “inactive”.

For `CCC(S)C(C)CO` (stereo not given), the “odorant receptor agonist call” value was “inactive”.
